Active and inactive are the calls of the source. No cut-off for these calls is given here.
How the values were obtained:
U2OS [1] = experiment: Inhibition of PI3K in human U2OS cells expressing FLAG-tagged SGK3 assessed as reduction in NDRG1 phosphorylation at T346 residues at 0.5 uM 1 hr by immunoblot analysis; format: cell-based
U2OS [2] = experiment: Inhibition of PI3K in human U2OS cells expressing FLAG-tagged SGK3 assessed as reduction in SGK3 activity at 0.5 uM using cross peptide as substrate incubated for 1 to 2 mins in presence of [gamma-32P]-ATP by radioactive assay; format: cell-based; settings: time 1-2 min
[3] = target: Phosphatidylinositol 3-kinase catalytic subunit type 3 (Homo sapiens) (UniProt Q8NEB9); experiment: Inhibition of Vps34 in human U2OS cells expressing C-terminal tagged-SGK3 assessed as reduction in SGK3 level in endosome at 0.5 uM incubated for 1 hr by Alexa Fluor 594 staining based fluorescence microscopic analysis; format: subcellular
Sequence of Phosphatidylinositol 3-kinase catalytic subunit type 3 (Homo sapiens) (Q8NEB9 whole entry): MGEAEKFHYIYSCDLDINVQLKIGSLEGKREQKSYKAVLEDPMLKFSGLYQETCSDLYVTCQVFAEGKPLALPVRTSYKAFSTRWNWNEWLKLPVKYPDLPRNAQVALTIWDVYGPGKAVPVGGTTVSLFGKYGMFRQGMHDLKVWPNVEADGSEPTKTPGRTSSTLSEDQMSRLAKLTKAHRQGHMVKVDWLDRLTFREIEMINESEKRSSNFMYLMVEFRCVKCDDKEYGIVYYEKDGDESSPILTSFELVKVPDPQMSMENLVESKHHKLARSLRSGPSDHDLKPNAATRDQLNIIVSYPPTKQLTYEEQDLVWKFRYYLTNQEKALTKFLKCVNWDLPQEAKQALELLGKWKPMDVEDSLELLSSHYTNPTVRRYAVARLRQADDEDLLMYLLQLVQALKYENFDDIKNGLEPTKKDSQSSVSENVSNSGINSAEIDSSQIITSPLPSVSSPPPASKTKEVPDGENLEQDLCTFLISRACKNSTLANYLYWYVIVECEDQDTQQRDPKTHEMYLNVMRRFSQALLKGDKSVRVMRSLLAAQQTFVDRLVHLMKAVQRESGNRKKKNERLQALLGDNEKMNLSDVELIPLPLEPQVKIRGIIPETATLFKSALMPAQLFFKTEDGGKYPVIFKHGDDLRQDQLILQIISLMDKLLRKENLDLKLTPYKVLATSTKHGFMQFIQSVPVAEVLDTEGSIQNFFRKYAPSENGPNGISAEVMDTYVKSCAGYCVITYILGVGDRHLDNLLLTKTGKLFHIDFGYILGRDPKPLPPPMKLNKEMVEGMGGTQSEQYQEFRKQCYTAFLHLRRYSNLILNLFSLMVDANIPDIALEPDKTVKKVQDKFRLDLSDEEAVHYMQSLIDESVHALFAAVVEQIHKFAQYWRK

U2OS [4] = experiment: Inhibition of PI3K in human U2OS cells expressing FLAG-tagged SGK3 assessed as reduction in 4EBP1 phosphorylation T37/T46 residues at 0.5 uM 1 hr by immunoblot analysis; format: cell-based
Method in brief: (§1)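 FLAG-SGK3 U2OS Flp-In cells (doxycycline-induced) treated for 1 h with class I PI3K inhibitor, 0.5 μM or a dose series as indicated. Lysed in phosphatase-inhibitor buffer, clarified at 16000 g for 10 min at 4°C, Bradford-normalized. Akt, PRAS40 and 4EBP1 phosphosites were read by immunoblot, and SGK3 sites on anti-FLAG immunoprecipitates, with ECL film detection.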

U2OS [5] = experiment: Inhibition of PI3K in human U2OS cells expressing FLAG-tagged SGK3 assessed as reduction in AKT phosphorylation T308 residues at 0.5 uM 1 hr by immunoblot analysis; format: cell-based; method in brief: as §1
[6] = target: Phosphatidylinositol 3-kinase catalytic subunit type 3 (Homo sapiens) (UniProt Q8NEB9); experiment: Inhibition of Vps34 in human U2OS cells expressing GFP-2xFYVEHrs assessed as reduction in PtdIns(3)P level in endosome at 0.5 uM incubated for 1 hr by Alexa Fluor 488 staining based fluorescence microscopic analysis relative to control
Method in brief: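 U2OS clone with low stable expression of lentiviral GFP–2×FYVEHrs; 1 h inhibitor exposure. Permeabilized by a freeze–thaw in liquid nitrogen, then fixed in 4% paraformaldehyde, stained with anti-GFP plus Alexa Fluor 488 secondary and DAPI. Ten random fields of 20–25 cells each; fluorescence per cell (field total/cell count) expressed relative to DMSO, mean±S.D.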

U2OS [7] = experiment: Inhibition of PI3K in human U2OS cells expressing FLAG-tagged SGK3 assessed as reduction in SGK3 phosphorylation at T320 residues 0.5 uM after 1 hr by immunoblot analysis; format: cell-based; method in brief: as §1
U2OS [8] = experiment: Inhibition of PI3K in human U2OS cells expressing FLAG-tagged SGK3 assessed as reduction in PRAS40 phosphorylation T246 residues at 0.5 uM 1 hr by immunoblot analysis; format: cell-based; method in brief: as §1
U2OS [9] = experiment: Inhibition of PI3K in human U2OS cells expressing FLAG-tagged SGK3 assessed as reduction in SGK3 phosphorylation at T320 residues 0.5 uM after 1 to 2 mins by immunoblot analysis; format: cell-based; settings: time 1-2 min
U2OS [10] = experiment: Inhibition of PI3K in human U2OS cells expressing GFP-PHAkt1 assessed as reduction in IGF-stimulated PtdIns(3,4,5)P3/PtdIns(3,4)P2 level in endosome at 0.5 uM pre incubated for 1 hr followed by IGF stimulation and measured after 15 mins by Alexa Fluor 488 staining based fluorescence microscopic analysis; format: subcellular; settings: time 1.25 hrs
U2OS [11] = experiment: Inhibition of PI3K in human U2OS cells expressing FLAG-tagged SGK3 assessed as reduction in 4EBP1 phosphorylation S65 residues at 0.5 uM 1 hr by immunoblot analysis; format: cell-based; method in brief: as §1
U2OS [12] = experiment: Inhibition of PI3K in human U2OS cells expressing FLAG-tagged SGK3 assessed as reduction in SGK3 phosphorylation at S486 residues 0.5 uM after 1 to 2 mins by immunoblot analysis; format: cell-based; settings: time 1-2 min
U2OS [13] = experiment: Inhibition of PI3K in human U2OS cells expressing FLAG-tagged SGK3 assessed as reduction in AKT phosphorylation S473 residues at 0.5 uM 1 hr by immunoblot analysis; format: cell-based; method in brief: as §1
U2OS [14] = experiment: Inhibition of PI3K in human U2OS cells expressing FLAG-tagged SGK3 assessed as reduction in SGK3 phosphorylation at S486 residues 0.5 uM after 1 hr by immunoblot analysis; format: cell-based; method in brief: as §1
U2OS [15] = experiment: Inhibition of PI3K in human U2OS cells expressing FLAG-tagged SGK3 assessed as reduction in 4EBP1 phosphorylation S65 residues at 0.01 to 0.5 uM 1 hr by immunoblot analysis; format: cell-based; settings: dose 0.01-0.5 µM; method in brief: as §1
U2OS [16] = experiment: Inhibition of PI3K in human U2OS cells expressing FLAG-tagged SGK3 assessed as reduction in AKT phosphorylation T308 residues at 0.01 to 0.5 uM 1 hr by immunoblot analysis; format: cell-based; settings: dose 0.01-0.5 µM; method in brief: as §1
U2OS [17] = experiment: Inhibition of PI3K in human U2OS cells expressing FLAG-tagged SGK3 assessed as reduction in PRAS40 phosphorylation T246 residues at 0.01 to 0.5 uM 1 hr by immunoblot analysis; format: cell-based; settings: dose 0.01-0.5 µM; method in brief: as §1
U2OS [18] = experiment: Inhibition of PI3K in human U2OS cells expressing FLAG-tagged SGK3 assessed as reduction in 4EBP1 phosphorylation T37/T46 residues at 0.01 to 0.5 uM 1 hr by immunoblot analysis; format: cell-based; settings: dose 0.01-0.5 µM; method in brief: as §1
U2OS [19] = experiment: Inhibition of PI3K in human U2OS cells expressing FLAG-tagged SGK3 assessed as reduction in AKT phosphorylation S473 residues at 0.01 to 0.5 uM 1 hr by immunoblot analysis; format: cell-based; settings: dose 0.01-0.5 µM; method in brief: as §1
[20] = target: T1, 3-phosphoinositide-dependent protein kinase 1 (Homo sapiens) (UniProt O15530); experiment: Inhibition of PDK1 in human U2OS cells expressing FLAG-tagged SGK3 assessed as reduction in SGK3 phosphorylation at S486 residues at 1 uM after 1 hr by immunoblot analysis; format: cell-based
T1 sequence (whole entry): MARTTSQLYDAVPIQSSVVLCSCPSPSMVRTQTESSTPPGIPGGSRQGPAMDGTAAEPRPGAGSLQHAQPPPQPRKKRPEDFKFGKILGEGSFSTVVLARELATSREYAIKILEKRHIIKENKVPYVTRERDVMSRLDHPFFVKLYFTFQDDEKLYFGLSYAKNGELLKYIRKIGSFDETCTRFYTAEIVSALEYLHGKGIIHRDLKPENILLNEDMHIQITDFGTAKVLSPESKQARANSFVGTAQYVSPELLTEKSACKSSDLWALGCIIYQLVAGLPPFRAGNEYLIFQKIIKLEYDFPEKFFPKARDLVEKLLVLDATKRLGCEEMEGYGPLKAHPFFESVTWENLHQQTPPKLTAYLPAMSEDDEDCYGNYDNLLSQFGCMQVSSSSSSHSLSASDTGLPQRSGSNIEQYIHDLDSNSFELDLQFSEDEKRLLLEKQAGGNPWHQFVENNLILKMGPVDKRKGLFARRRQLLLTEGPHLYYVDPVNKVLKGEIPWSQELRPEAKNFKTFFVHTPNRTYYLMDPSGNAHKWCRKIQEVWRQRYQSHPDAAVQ
Method in brief: (§2)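 U2OS Flp-In cells with doxycycline-induced (0.01 mg/ml, 24 h) full-length SGK3 carrying a C-terminal FLAG tag; treated with 1 μM inhibitor for 1 h. Lysis, anti-FLAG immunoprecipitation, washes (high-salt lysis buffer, lysis buffer, 50 mM Tris pH 7.5/0.1 mM EGTA). IP kinase assay: 30 μM Crosstide, 0.1 mM [γ-32P]ATP, 10 mM Mg acetate, 30 min. Phosphosites then immunoblotted, ECL. Triplicate reactions.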

[21] = target: T1, 3-phosphoinositide-dependent protein kinase 1 (Homo sapiens); experiment: Inhibition of PDK1 in human U2OS cells expressing FLAG-tagged SGK3 assessed as reduction in SGK3 activity at 1 uM using cross peptide as substrate incubated for 30 mins in presence of [gamma-32P]-ATP by radioactive assay; format: cell-based; method in brief: as §2
[22] = target: T1, 3-phosphoinositide-dependent protein kinase 1 (Homo sapiens); experiment: Inhibition of PDK1 in human U2OS cells expressing FLAG-tagged SGK3 assessed as reduction in SGK3 phosphorylation at T320 residues at 1 uM after 1 hr by immunoblot analysis; format: cell-based; method in brief: as §2
[23] = target: Serine/threonine-protein kinase mTOR (Homo sapiens) (UniProt P42345); experiment: Inhibition of mTOR in human U2OS cells expressing FLAG-tagged SGK3 assessed as reduction in 4EBP1 phosphorylation S65 residues at 0.1 uM 1 hr by immunoblot analysis; format: cell-based
Method in brief: (§3)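 Doxycycline-induced FLAG-SGK3 U2OS Flp-In cells exposed to 0.1 μM mTOR inhibitor for 1 h. Clarified lysates immunoblotted for 4EBP1 phosphosites (Thr37/Thr46, Ser65), ECL film detection.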

[24] = target: Serine/threonine-protein kinase mTOR (Homo sapiens) (UniProt P42345); experiment: Inhibition of mTOR in human U2OS cells expressing FLAG-tagged SGK3 assessed as reduction in 4EBP1 phosphorylation T37/T46 residues at 0.1 uM 1 hr by immunoblot analysis; format: cell-based; method in brief: as §3

For `CS(=O)(=O)N1CCN(Cc2cc3nc(-c4cccc5[nH]ncc45)nc(N4CCOCC4)c3s2)CC1`, the inhibition (U2OS [1]) was “Active”, the inhibition (U2OS [2]) was “Active” and the inhibition [3] was “inactive”. The inhibition (U2OS [4]) was “inactive”, the inhibition (U2OS [5]) was “Active” and the inhibition [6] was “inactive”. For the same compound, the inhibition (U2OS [7]) was “Active”, the inhibition (U2OS [8]) was “Active” and the inhibition (U2OS [9]) was “Active”. For the same compound, the inhibition (U2OS [10]) was “Active”, the inhibition (U2OS [11]) was “inactive” and the inhibition (U2OS [12]) was “Active”. For the same compound, the inhibition (U2OS [13]) was “Active” and the inhibition (U2OS [14]) was “Active”.

`Nc1cc(C(F)(F)F)c(-c2cc(N3CCOCC3)nc(N3CCOCC3)n2)cn1` was tested, and the inhibition (U2OS [15]) was “inactive”, the inhibition (U2OS [16]) was “Active” and the inhibition (U2OS [17]) was “Active”. The inhibition (U2OS [18]) was “inactive” and the inhibition (U2OS [19]) was “Active”.

With `CNc1nc(-c2ccc3c(N)n[nH]c3c2)cc(N2C[C@@H](C(=O)NC3CCCCC3)CC[C@H]2C)n1` the inhibition [20] was “Active”, the inhibition [21] was “Active” and the inhibition [22] was “Active”.

With `COc1ccc(-c2ccc3c(N4CCOC[C@@H]4C)nc(N4CCOC[C@@H]4C)nc3n2)cc1CO` the inhibition [23] was “Active” and the inhibition [24] was “Active”.
